Source: ChEMBL document CHEMBL4680287, “Ibrexafungerp: An orally active β-1,3-glucan synthesis inhibitor” (Bioorg Med Chem Lett, 2021)

How the values were obtained:
[1] = Half life in rat; type: ADME; settings: in vivo
[2] = system: Aspergillus fumigatus; assay: Antifungal activity against Aspergillus fumigatus MF5668 infected in DBA/2N mouse assessed as mouse survival at 12.5 mg/kg, ip bid administered for 7 days starting from 15 to 30 mins post infection and measured up to 21 days relative to control; type: functional; settings: 168 h, time 7 day
Summary of the method: (§1)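 DBA/2N mice were infected IV with A. fumigatus MF5668 (6.7 x 10^5 CFU/mouse) and treated IP bid for 7 days. Percent survival per dose group was scored at the end of the 21-day survival model and compared with the sham-treated control group.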

[3] = system: Candida albicans; assay: Antifungal activity against Candida albicans MY1055 infected in DBA/2 mouse model of disseminated candidiasis assessed as reduction in fungal burden in kidney by measuring log change in colony forming units at 12.5 mg/kg, po bid for 7 days by TOKA; type: functional; settings: time 7 day
Summary of the method: (§2)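 Murine disseminated candidiasis model (TOKA) in mice challenged with C. albicans MY1055 at 2.44 x 10^4 CFU/mouse. Dosed PO, or IP where stated. Kidneys collected aseptically 7 days after challenge and CFUs/g counted. Change in log CFU/g is relative to sham-treated controls; significance by two-tailed t test. Clearance is the percentage of kidneys below the detection limit.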

[4] = system: Aspergillus fumigatus; assay: Antifungal activity against Aspergillus fumigatus MF5668 infected in ip dosed DBA/2N mouse assessed as 50% mouse survival administered bid administered for 7 days starting from 15 to 30 mins post infection and measured up to 21 days; settings: 168 h
[5] = Dose normalized AUC in po rhesus monkey; type: ADME, organism-based, Macaca mulatta; settings: in vivo
[6] = system: Candida albicans; assay: Antifungal activity against Candida albicans MY1055 assessed as fungal growth inhibition measured after 24 hrs in presence of 50% mouse serum by liquid microdilution method; type: functional
Summary of the method: (§3)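 Broth microdilution per CLSI protocols in RPMI medium. Read-out is the MIC, the lowest concentration completely inhibiting fungal growth. Run without serum and with added serum.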

[7] = Half life in rhesus monkey; type: ADME, Macaca mulatta; settings: in vivo
[8] = system: Aspergillus fumigatus; assay: Antifungal activity against Aspergillus fumigatus MF5668 infected in DBA/2N mouse assessed as mean survival time at 12.5 mg/kg, ip bid administered for 7 days starting from 15 to 30 mins post infection and measured up to 21 days; type: functional; settings: time 7 day
Summary of the method: (§4)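 DBA/2N mice were challenged IV with A. fumigatus MF5668 at 6.7 x 10^5 CFU/mouse, then dosed IP twice daily for 7 days. Survival was followed over a 21-day model, and mean survival time in days was recorded per dose group. A sham-treated control group was run alongside.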

[9] = Clearance in rhesus monkey; type: ADME, Macaca mulatta; settings: in vivo
[10] = Oral bioavailability in rhesus monkey; type: ADME, organism-based, Macaca mulatta; settings: in vivo
Summary of the method: (§5)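 Oral bioavailability calculated as oral AUC normalized to the IV dose, divided by the IV AUC.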

[11] = Half life in dog; type: ADME, Canis lupus familiaris; settings: in vivo
[12] = Dose normalized AUC in po dosed rat; type: ADME, organism-based; settings: in vivo
[13] = system: Candida albicans; assay: Antifungal activity against Candida albicans MY1055 infected in DBA/2 mouse model of disseminated candidiasis assessed as reduction in fungal burden in kidney by measuring log change in colony forming units at 6.25 mg/kg, po bid for 7 days by TOKA; type: functional; settings: time 7 day; summary of the method: as §2
[14] = Clearance in rat; type: ADME; settings: in vivo
[15] = system: Aspergillus fumigatus; assay: Antifungal activity against Aspergillus fumigatus MF5668 infected in DBA/2N mouse assessed as mean survival time at 6.25 mg/kg, ip bid administered for 7 days starting from 15 to 30 mins post infection and measured up to 21 days; type: functional; settings: time 7 day; summary of the method: as §4
[16] = Dose normalized AUC in po dosed mouse; type: ADME, organism-based; settings: in vivo
[17] = Dose normalized AUC in po dosed dog; type: ADME, organism-based, Canis lupus familiaris; settings: in vivo
[18] = system: Candida albicans; assay: Antifungal activity against Candida albicans MY1055 infected in ip dosed DBA/2 mouse model of disseminated candidiasis assessed as reduction in fungal burden in kidney administered bid for 7 days by TOKA; type: functional; settings: 168 h, time 7 day; summary of the method: as §2
[19] = Oral bioavailability in rat; type: ADME, organism-based; settings: in vivo; summary of the method: as §5
[20] = system: Candida albicans; assay: Antifungal activity against Candida albicans MY1055 infected in DBA/2 mouse model of disseminated candidiasis assessed as reduction in fungal burden in kidney by measuring log change in colony forming units at 25 mg/kg, po bid for 7 days by TOKA; type: functional; settings: time 7 day; summary of the method: as §2
[21] = Oral bioavailability in dog; type: ADME, organism-based, Canis lupus familiaris; settings: in vivo; summary of the method: as §5
[22] = Half life in mouse; type: ADME, organism-based; settings: in vivo
[23] = system: Candida albicans; assay: Antifungal activity against Candida albicans MY1055 infected in DBA/2 mouse model of disseminated candidiasis assessed as reduction in fungal burden in kidney by measuring log change in colony forming units at 12.5 mg/kg, ip bid for 7 days by TOKA; type: functional; settings: time 7 day; summary of the method: as §2
[24] = system: Aspergillus fumigatus; assay: Antifungal activity against Aspergillus fumigatus MF5668 assessed inhibition of fungal growth by measuring morphological changes measured after 24 hrs by microscopy; type: functional; settings: read-out: MEC
Summary of the method: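 Microdilution per CLSI protocols in RPMI medium. Read-out is the minimum effective concentration (MEC). Run without serum and with 50% human serum.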

[25] = Inhibition of beta-1,3-glucan synthase in Candida albicans MY1055 microsomal membrane assessed as inhibition of TCA-insoluble material formation using UDP-[3H]-glucose as substrate incubated for 2 hrs in presence of GTP by radioactivity-based assay; type: microsomes, Microsome
Summary of the method: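 GS IC50 measured using Candida albicans MY1055 microsomal membrane fragments as the enzyme source.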

[26] = system: Aspergillus fumigatus; assay: Antifungal activity against Aspergillus fumigatus MF5668 infected in DBA/2N mouse assessed as mean survival time at 1.56 mg/kg, ip bid administered for 7 days starting from 15 to 30 mins post infection and measured up to 21 days; type: functional; settings: time 7 day; summary of the method: as §4
[27] = Clearance in dog; type: ADME, Canis lupus familiaris; settings: in vivo
[28] = system: Aspergillus fumigatus; assay: Antifungal activity against Aspergillus fumigatus MF5668 infected in DBA/2N mouse assessed as mouse survival at 3.125 mg/kg, ip bid administered for 7 days starting from 15 to 30 mins post infection and measured up to 21 days relative to control; type: functional; settings: 168 h, time 7 day; summary of the method: as §1
[29] = system: Aspergillus fumigatus; assay: Antifungal activity against Aspergillus fumigatus MF5668 infected in DBA/2N mouse assessed as mouse survival at 6.25 mg/kg, ip bid administered for 7 days starting from 15 to 30 mins post infection and measured up to 21 days relative to control; type: functional; settings: 168 h, time 7 day; summary of the method: as §1
[30] = system: Aspergillus fumigatus; assay: Antifungal activity against Aspergillus fumigatus MF5668 infected in DBA/2N mouse assessed as mean survival time at 3.125 mg/kg, ip bid administered for 7 days starting from 15 to 30 mins post infection and measured up to 21 days; type: functional; settings: time 7 day; summary of the method: as §4
[31] = Oral bioavailability in mouse; type: ADME, organism-based; settings: in vivo; summary of the method: as §5
[32] = system: Aspergillus fumigatus; assay: Antifungal activity against Aspergillus fumigatus MF5668 infected in ip dosed DBA/2N mouse assessed as 90% mouse survival administered bid administered for 7 days starting from 15 to 30 mins post infection and measured up to 21 days; type: functional; settings: 168 h, time 7 day
[33] = system: Aspergillus fumigatus; assay: Antifungal activity against Aspergillus fumigatus MF5668 infected in DBA/2N mouse assessed as mouse survival at 1.56 mg/kg, ip bid administered for 7 days starting from 15 to 30 mins post infection and measured up to 21 days relative to control; type: functional; settings: 168 h, time 7 day; summary of the method: as §1
[34] = Clearance in mouse; type: ADME, organism-based; settings: in vivo
[35] = system: Candida albicans; assay: Antifungal activity against Candida albicans MY1055 assessed as fungal growth inhibition measured after 24 hrs by liquid microdilution method; type: functional; summary of the method: as §3

| SMILES | half-life [1] [min] | survival at 12.5 mg/kg [2] [%] | Activity [3] [deltalog10CFU] | ED50 [4] [mg/kg] | MIC [6] [µg/mL] | MST [8] [days] | AUC/dose [12] [µM·kg·h/mg] | Activity [13] [deltalog10CFU] | clearance [14] [mL/min/kg] | MST [15] [days] | AUC/dose [16] [µM·kg·h/mg] | ED99 [18] [mg/kg] | bioavailability [19] [%] | Activity [20] [deltalog10CFU] | half-life [22] [min] | Activity [23] [deltalog10CFU] | minimal effective concentration [24] [µg/mL] | IC50 [25] [ng/mL] | MST [26] [days] | survival at 3.125 mg/kg [28] [%] | further results |
| --- | --- | --- | --- | --- | --- | --- | --- | --- | --- | --- | --- | --- | --- | --- | --- | --- | --- | --- | --- | --- | --- |
| CC(C)[C@@H](C)[C@@]1(C)CC[C@]2(C)[C@H]3CC[C@@H]4[C@@]5(COC[C@@]4(C)[C@@H](OC[C@](C)(N)C(C)C)[C@H](n4ncnc4-c4ccncc4)C5)C3=CC[C@@]2(C)[C@@H]1C(=O)O | 234 | 60 | -2.9 | 8.2 | 0.5 | 14.7 | 0.56 | -2.4 | 12 | 12.4 | 0.42 | 1.2 | 28 | -4.5 | 294 | -4.01 | < 0.03 | 2 | 4.2 | 30 | AUC/dose [5]: 0.08 µM·kg·h/mg; half-life [7]: 366 min; clearance [9]: 14 mL/min/kg; bioavailability [10]: 5%; half-life [11]: 540 min; AUC/dose [17]: 0.9 µM·kg·h/mg; bioavailability [21]: 21%; clearance [27]: 6 mL/min/kg; survival at 6.25 mg/kg [29]: 40%; MST [30]: 10.7 days; bioavailability [31]: 31%; ED90 [32]: 31 mg/kg; survival at 1.56 mg/kg [33]: 0%; clearance [34]: 17 mL/min/kg; MIC [35]: < 0.03 µg/mL |
| CC(C)[C@@H](C)[C@@]1(C)CC[C@]2(C)[C@H]3CC[C@@H]4[C@@]5(COC[C@@]4(C)[C@@H](OCC4(N)CCOCC4)[C@H](n4ncnc4-c4ccncc4)C5)C3=CC[C@@]2(C)[C@@H]1C(=O)O | 114 | 60 | -3.1 | 11 | 0.25 | 14.6 | 0.34 | -1.4 | 20 | 12.5 | 0.18 | 3.8 | 30 | -3.9 | 126 | -4 | < 0.03 | 2 | 4.1 | 10 | survival at 6.25 mg/kg [29]: 40%; MST [30]: 7.3 days; bioavailability [31]: 13%; ED90 [32]: 26 mg/kg; survival at 1.56 mg/kg [33]: 0%; clearance [34]: 18 mL/min/kg; MIC [35]: < 0.03 µg/mL |
